Source: ChEMBL document CHEMBL5634209, “Computational design, synthesis, and assessment of 3-(4-(4-(1,3,4-oxadiazol-2-yl)-1H-imidazol-2-yl)phenyl)-1,2,4-oxadiazole derivatives as effective epidermal growth factor receptor inhibitors: a prospective strategy for anticancer therapy” (RSC Med Chem, 2024)

Key:
[1] = target: Epidermal growth factor receptor (Homo sapiens, UniProt P00533); experiment: Inhibition of wild type EGFR (unknown origin) incubated for 40 mins by Kinase Glo Max reagent based luminescence analysis
[2] = Selectivity index, ratio of IC50 for cytotoxicity against African green monkey Vero cells to IC50 for antiproliferative activity against human HepG2 cells; format: toxicity, cell-based; conditions: Vero cells versus HepG2 cells, read-out: Ratio IC50
[3] = tested on: HepG2; experiment: Induction of cell cycle arrest in human HepG2 cells assessed as accumulation of cell debris at 0.44 uM incubated for 24 hrs by propidium iodide staining based flow cytometry (reference value: 0.12%); format: functional
In short: (§1)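 HepG2 cells were seeded, incubated overnight at 37 °C and, at 70–80% confluence, treated 24 h with 0.11, 0.22 or 0.44 µM in fresh medium; untreated cells served as control. Cells were then digested, washed in PBS and fixed in pre-cooled 75% ethanol at 4 °C for over 18 h. Staining used propidium iodide 50 µg/mL plus RNase 50 µg/mL for 30 min at 37 °C, and DNA content was read by flow cytometry.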

[4] = tested on: HepG2; experiment: Induction of cell cycle arrest in human HepG2 cells assessed as accumulation of cells at S phase at 0.44 uM incubated for 24 hrs by propidium iodide staining based flow cytometry (reference value: 46.98%); format: functional; in short: as §1
[5] = tested on: A549; experiment: Antiproliferative activity against human A549 cells assessed as reduction in cell viability measured after 48 hrs by MTT assay; format: functional, cell-based; conditions: A549, 48 h
In short: (§2)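 Cells were grown at 37 °C in 5% CO2 in medium with 10% FBS: RPMI-1640 for A549, DU-145 and HepG2, and DMEM/F12 for PC-3. They were seeded at 5×10^3/well. At 70–80% confluence they were exposed to a concentration range diluted from a 60 mM DMSO stock for 48 h at 37 °C, with 0.1% DMSO as vehicle. MTT 5 mg/mL stock was added for 4 h, formazan dissolved in DMSO, A570 read, and % inhibition calculated against control. IC50 was taken from the concentration series.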

[6] = tested on: HepG2; experiment: Induction of cell cycle arrest in human HepG2 cells assessed as accumulation of cells at G2/M phase at 0.11 uM incubated for 24 hrs by propidium iodide staining based flow cytometry (reference value: 18.81%); format: functional; in short: as §1
[7] = tested on: HepG2; experiment: Induction of cell cycle arrest in human HepG2 cells assessed as accumulation of cells at G2/M phase at […] incubated for 24 hrs by propidium iodide staining based flow cytometry (reference value: 18.81%); format: functional; conditions: dose 0.22 µM
[8] = Selectivity index, ratio of IC50 for cytotoxicity against African green monkey Vero cells to IC50 for antiproliferative activity against human DU-145 cells; format: toxicity, cell-based; conditions: Vero cells versus DU-145 cells, read-out: Ratio IC50
[9] = tested on: HepG2; experiment: Induction of cell cycle arrest in human HepG2 cells assessed as accumulation of cells at G0/G1 phase at […] incubated for 24 hrs by propidium iodide staining based flow cytometry (reference value: 35.61%); format: functional; conditions: dose 0.22 µM
[10] = tested on: HepG2; experiment: Induction of cell cycle arrest in human HepG2 cells assessed as accumulation of cells at S phase at 0.11 uM incubated for 24 hrs by propidium iodide staining based flow cytometry (reference value: 46.98%); format: functional; in short: as §1
[11] = tested on: HepG2; experiment: Induction of cell cycle arrest in human HepG2 cells assessed as accumulation of cells at G2/M phase at 0.44 uM incubated for 24 hrs by propidium iodide staining based flow cytometry (reference value: 18.81%); format: functional; in short: as §1
[12] = Cytotoxicity against African green monkey Vero cells assessed as reduction in cell viability measured after 48 hrs by MTT assay; format: toxicity, cell-based; conditions: African green monkey (Chlorocebus sabaeus)
[13] = Selectivity index, ratio of IC50 for cytotoxicity against African green monkey Vero cells to IC50 for antiproliferative activity against human A549 cells; format: toxicity, cell-based; conditions: Vero cells versus A549 cells, read-out: Ratio IC50
[14] = tested on: HepG2; experiment: Induction of apoptosis in human HepG2 cells assessed as viable cells at […] incubated for 24 hrs by AnnexinV-FITC/PI staining based flow cytometry (reference value: 96.94%); format: functional; conditions: dose 0.22 µM, read-out: Activity
[15] = tested on: HepG2; experiment: Induction of apoptosis in human HepG2 cells assessed as late apoptotic cells at 0.11 uM incubated for 24 hrs by AnnexinV-FITC/PI staining based flow cytometry (reference value: 0.032%); format: functional
[16] = tested on: HepG2; experiment: Induction of apoptosis in human HepG2 cells assessed as early apoptotic cells at 0.44 uM incubated for 24 hrs by AnnexinV-FITC/PI staining based flow cytometry (reference value: 2.91%); format: functional
[17] = target: Epidermal growth factor receptor (Homo sapiens, UniProt P00533, T790M); experiment: Inhibition of EGFR T790M mutant (unknown origin) incubated for 40 mins by Kinase Glo Max reagent based luminescence analysis
[18] = tested on: HepG2; experiment: Induction of cell cycle arrest in human HepG2 cells assessed as accumulation of cells at G0/G1 phase at 0.44 uM incubated for 24 hrs by propidium iodide staining based flow cytometry (reference value: 35.61%); format: functional; in short: as §1
[19] = tested on: HepG2; experiment: Induction of apoptosis in human HepG2 cells assessed as late apoptotic cells at 0.44 uM incubated for 24 hrs by AnnexinV-FITC/PI staining based flow cytometry (reference value: 0.032%); format: functional
[20] = tested on: HepG2; experiment: Induction of apoptosis in human HepG2 cells assessed as late apoptotic cells at […] incubated for 24 hrs by AnnexinV-FITC/PI staining based flow cytometry (reference value: 0.032%); format: functional; conditions: dose 0.22 µM
[21] = Selectivity index, ratio of IC50 for cytotoxicity against African green monkey Vero cells to IC50 for antiproliferative activity against human PC-3 cells; format: toxicity, cell-based; conditions: Vero cells versus PC-3 cells, read-out: Ratio IC50
[22] = tested on: HepG2; experiment: Induction of cell cycle arrest in human HepG2 cells assessed as accumulation of cell debris at 0.11 uM incubated for 24 hrs by propidium iodide staining based flow cytometry (reference value: 0.12%); format: functional; in short: as §1
[23] = tested on: HepG2; experiment: Induction of cell cycle arrest in human HepG2 cells assessed as accumulation of cells at G0/G1 phase at 0.11 uM incubated for 24 hrs by propidium iodide staining based flow cytometry (reference value: 35.61%); format: functional; in short: as §1
[24] = tested on: HepG2; experiment: Induction of cell cycle arrest in human HepG2 cells assessed as accumulation of cell debris at […] incubated for 24 hrs by propidium iodide staining based flow cytometry (reference value: 0.12%); format: functional; conditions: dose 0.22 µM
[25] = tested on: HepG2; experiment: Induction of apoptosis in human HepG2 cells assessed as early apoptotic cells at 0.11 uM incubated for 24 hrs by AnnexinV-FITC/PI staining based flow cytometry (reference value: 2.91%); format: functional
[26] = tested on: PC-3; experiment: Antiproliferative activity against human PC-3 cells assessed as reduction in cell viability measured after 48 hrs by MTT assay; format: functional, cell-based; conditions: PC-3, 48 h; in short: as §2
[27] = tested on: HepG2; experiment: Antiproliferative activity against human HepG2 cells assessed as reduction in cell viability measured after 48 hrs by MTT assay; format: functional, cell-based; conditions: HepG2, 48 h; in short: as §2
[28] = tested on: HepG2; experiment: Induction of apoptosis in human HepG2 cells assessed as viable cells at 0.44 uM incubated for 24 hrs by AnnexinV-FITC/PI staining based flow cytometry (reference value: 96.94%); format: functional; conditions: read-out: Activity
[29] = tested on: DU-145; experiment: Antiproliferative activity against human DU-145 cells assessed as reduction in cell viability measured after 48 hrs by MTT assay; format: functional, cell-based; conditions: DU-145, 48 h; in short: as §2
[30] = tested on: HepG2; experiment: Induction of apoptosis in human HepG2 cells assessed as necrotic cells at 0.11 uM incubated for 24 hrs by AnnexinV-FITC/PI staining based flow cytometry (reference value: 0.12%); format: functional
[31] = tested on: HepG2; experiment: Induction of apoptosis in human HepG2 cells assessed as necrotic cells at […] incubated for 24 hrs by AnnexinV-FITC/PI staining based flow cytometry (reference value: 0.12%); format: functional; conditions: dose 0.22 µM
[32] = tested on: HepG2; experiment: Induction of cell cycle arrest in human HepG2 cells assessed as accumulation of cells at S phase at […] incubated for 24 hrs by propidium iodide staining based flow cytometry (reference value: 46.98%); format: functional; conditions: dose 0.22 µM
[33] = tested on: HepG2; experiment: Induction of apoptosis in human HepG2 cells assessed as viable cells at 0.11 uM incubated for 24 hrs by AnnexinV-FITC/PI staining based flow cytometry (reference value: 96.94%); format: functional; conditions: read-out: Activity
[34] = tested on: HepG2; experiment: Induction of apoptosis in human HepG2 cells assessed as early apoptotic cells at […] incubated for 24 hrs by AnnexinV-FITC/PI staining based flow cytometry (reference value: 2.91%); format: functional; conditions: dose 0.22 µM
[35] = tested on: HepG2; experiment: Induction of apoptosis in human HepG2 cells assessed as necrotic cells at 0.44 uM incubated for 24 hrs by AnnexinV-FITC/PI staining based flow cytometry (reference value: 0.12%); format: functional

Sequence of Epidermal growth factor receptor (Homo sapiens, UniProt P00533, T790M) (P00533 25-1210 T790M limits assumed): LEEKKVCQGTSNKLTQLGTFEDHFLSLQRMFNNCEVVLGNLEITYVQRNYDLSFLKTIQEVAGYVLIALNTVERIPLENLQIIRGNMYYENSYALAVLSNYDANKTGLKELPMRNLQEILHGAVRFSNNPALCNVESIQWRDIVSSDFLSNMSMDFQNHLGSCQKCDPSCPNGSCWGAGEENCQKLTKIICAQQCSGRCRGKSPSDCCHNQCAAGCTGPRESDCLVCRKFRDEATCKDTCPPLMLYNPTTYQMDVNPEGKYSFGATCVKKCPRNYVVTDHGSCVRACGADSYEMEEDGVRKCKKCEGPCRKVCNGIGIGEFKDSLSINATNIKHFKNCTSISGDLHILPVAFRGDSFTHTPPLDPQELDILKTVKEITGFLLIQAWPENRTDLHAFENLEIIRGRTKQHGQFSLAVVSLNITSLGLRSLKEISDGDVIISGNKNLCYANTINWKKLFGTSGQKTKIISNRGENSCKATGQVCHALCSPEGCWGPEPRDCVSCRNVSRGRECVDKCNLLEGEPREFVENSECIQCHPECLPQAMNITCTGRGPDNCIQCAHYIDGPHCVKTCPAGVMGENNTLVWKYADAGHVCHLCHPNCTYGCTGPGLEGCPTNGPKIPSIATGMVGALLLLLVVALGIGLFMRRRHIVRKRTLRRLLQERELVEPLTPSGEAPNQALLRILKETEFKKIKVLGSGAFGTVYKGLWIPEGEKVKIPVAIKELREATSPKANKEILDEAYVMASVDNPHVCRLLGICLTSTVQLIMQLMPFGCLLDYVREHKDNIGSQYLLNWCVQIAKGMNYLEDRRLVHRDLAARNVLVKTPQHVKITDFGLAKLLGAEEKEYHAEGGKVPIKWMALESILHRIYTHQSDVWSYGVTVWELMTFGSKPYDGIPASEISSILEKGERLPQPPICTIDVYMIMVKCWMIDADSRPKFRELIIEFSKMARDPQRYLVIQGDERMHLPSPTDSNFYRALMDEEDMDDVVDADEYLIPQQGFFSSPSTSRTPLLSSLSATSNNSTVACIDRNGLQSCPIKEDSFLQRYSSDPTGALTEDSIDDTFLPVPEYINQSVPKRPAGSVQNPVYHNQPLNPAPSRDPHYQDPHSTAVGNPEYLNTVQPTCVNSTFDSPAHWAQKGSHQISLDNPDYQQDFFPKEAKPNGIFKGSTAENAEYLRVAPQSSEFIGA
Sequence of Epidermal growth factor receptor (Homo sapiens, UniProt P00533) (P00533 whole entry): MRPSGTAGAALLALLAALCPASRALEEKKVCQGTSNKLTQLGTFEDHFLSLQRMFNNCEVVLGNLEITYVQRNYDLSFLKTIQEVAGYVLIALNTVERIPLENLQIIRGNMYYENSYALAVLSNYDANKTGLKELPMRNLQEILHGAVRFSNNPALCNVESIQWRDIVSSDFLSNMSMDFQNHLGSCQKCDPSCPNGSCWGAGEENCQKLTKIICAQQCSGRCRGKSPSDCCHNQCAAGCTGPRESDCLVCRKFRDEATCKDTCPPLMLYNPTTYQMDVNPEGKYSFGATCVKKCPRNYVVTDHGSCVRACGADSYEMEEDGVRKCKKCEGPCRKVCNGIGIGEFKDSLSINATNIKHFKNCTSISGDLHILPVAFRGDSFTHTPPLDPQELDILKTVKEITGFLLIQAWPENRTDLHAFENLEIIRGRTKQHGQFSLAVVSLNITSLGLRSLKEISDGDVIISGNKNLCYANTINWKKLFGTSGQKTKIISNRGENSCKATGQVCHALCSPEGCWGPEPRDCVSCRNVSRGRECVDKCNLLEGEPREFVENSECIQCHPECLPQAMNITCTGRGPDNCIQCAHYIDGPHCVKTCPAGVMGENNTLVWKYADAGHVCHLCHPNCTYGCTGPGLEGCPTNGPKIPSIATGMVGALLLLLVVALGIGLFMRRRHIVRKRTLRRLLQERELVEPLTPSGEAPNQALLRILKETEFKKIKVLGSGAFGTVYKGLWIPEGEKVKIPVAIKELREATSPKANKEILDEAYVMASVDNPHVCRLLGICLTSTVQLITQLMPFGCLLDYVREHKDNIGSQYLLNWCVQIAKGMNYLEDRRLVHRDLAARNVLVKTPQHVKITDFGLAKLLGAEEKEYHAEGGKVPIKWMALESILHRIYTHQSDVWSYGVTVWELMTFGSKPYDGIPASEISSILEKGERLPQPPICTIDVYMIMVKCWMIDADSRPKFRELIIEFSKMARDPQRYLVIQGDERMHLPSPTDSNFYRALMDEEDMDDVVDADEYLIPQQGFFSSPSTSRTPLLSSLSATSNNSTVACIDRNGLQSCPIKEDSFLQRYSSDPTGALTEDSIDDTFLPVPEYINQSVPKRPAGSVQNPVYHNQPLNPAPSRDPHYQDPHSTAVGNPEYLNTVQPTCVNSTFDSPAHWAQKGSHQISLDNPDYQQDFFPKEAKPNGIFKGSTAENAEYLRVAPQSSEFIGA

## COc1cc(-c2nc(-c3ccc(-c4nc(-c5nnc(-c6ccncc6)o5)c[nH]4)cc3)no2)cc(OC)c1OC
[1]
  IC50: 102 nM
[2]
  selectivity ratio: 127
[3]
  Activity: 41.32%
[4]
  Activity: 19.22%
[5]
  IC50: 130 nM
[6]
  Activity: 23.99%
[7]
  Activity: 34.03%
[8]
  selectivity ratio: 32.5
[9]
  Activity: 36.01%
[10]
  Activity: 38.98%
[11]
  Activity: 47.32%
[12]
  IC50 at 48 h: > 14000 nM
[13]
  selectivity ratio: 108
[14]
  viability at […]: 65.4%
[15]
  Activity: 8.96%
[16]
  Activity: 18.23%
[17]
  IC50: 1090 nM
[18]
  Activity: 35.02%
[19]
  Activity: 27.92%
[20]
  Activity: 21.78%
[21]
  selectivity ratio: 117
[22]
  Activity: 0.71%
[23]
  Activity: 37.51%
[24]
  Activity: 6.72%
[25]
  Activity: 11.32%
[26]
  IC50: 120 nM
[27]
  IC50: 110 nM
[28]
  viability at 0.44 µM: 53.3%
[29]
  IC50: 430 nM
[30]
  Activity: 0.14%
[31]
  Activity: 0.456%
[32]
  Activity: 31.16%
[33]
  viability at 0.11 µM: 79.6%
[34]
  Activity: 12.33%
[35]
  Activity: 0.563%
